From ChEMBL document CHEMBL4689842, “EUbOPEN Chemogenomics Library wave 1” (2021)
Where “and” joins values, the source holds several entries; their conditions need not be identical. Identical values can stand only once.

Tested on: HEK-293T
Assay: Multiplex assay against HEK293T;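 on Population Tubulin-Different-Phenotype (%): share of the cells with healthy nuclei that show this phenotype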
Format: toxicity, cell-based
Conditions: human
Summary of the method: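 Four dyes were applied at seeding to live cells: Hoechst33342, BioTracker Green Microtubule Cytoskeleton Dye, MitoTracker Red and Annexin V Alexa Fluor 680. Imaging after compound addition used a CQ1 microscope at 37°C and 5% CO2. CellPathfinder machine-learning gating then sorted cells into Hoechst high-intensity objects or normal cells, normal cells into healthy, pyknosed or fragmented nuclei, and pyknosed cells into mitotic or apoptotic, with tubulin, mitochondrial-mass and membrane-permeability phenotypes given as per cents of healthy-nucleus cells.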

[1] = 12 h, 1 µM, compound concentration 1 uM, replicate 1
[2] = 12 h, 1 µM, compound concentration 1 uM, replicate 2
[3] = 12 h, 10 µM, compound concentration 10 uM, replicate 1
[4] = 12 h, 10 µM, compound concentration 10 uM, replicate 2
[5] = 24 h, 1 µM, compound concentration 1 uM, replicate 1
[6] = 24 h, 1 µM, compound concentration 1 uM, replicate 2
[7] = 24 h, 10 µM, compound concentration 10 uM, replicate 1
[8] = 24 h, 10 µM, compound concentration 10 uM, replicate 2
[9] = 48 h, 10 µM, compound concentration 10 uM, replicate 1
[10] = 48 h, 10 µM, compound concentration 10 uM, replicate 2

## C[C@@]1(C(=O)Nc2ccc(F)nc2)CCCN1c1nc(Nc2cc(C3CC3)n[nH]2)c2cccn2n1 [BMS-754807]
[1]
  Population Apoptotic (%): 24%
  Population Fragmented Nuclei (%): 19%
  Population Healthy Nuclei (%): 38%
  Population Hoechst High Intensity Objects (%): 25%
  Population Membrane Permeable-Phenotype (%): 7%
  Population Mitochondria Different-Phenotype (%): 32%
  Population Mitotic Cells (%): 75%
  Population Normal (%): 74%
  Population Pyknosed Nuclei (%): 42%
  Population Tubulin-Different-Phenotype (%): 68%
  Total Cell Count: 622
[2]
  Population Apoptotic (%): 20%
  Population Fragmented Nuclei (%): 3%
  Population Healthy Nuclei (%): 72%
  Population Hoechst High Intensity Objects (%): 12%
  Population Mitochondria Different-Phenotype (%): 57%
  Population Mitotic Cells (%): 80%
  Population Normal (%): 87%
  Population Pyknosed Nuclei (%): 23%
  Population Tubulin-Different-Phenotype (%): 92%
  Total Cell Count: 768
[3]
  Population Fragmented Nuclei (%): 13% and 14%
  Population Hoechst High Intensity Objects (%): 17% and 19%
  Population Membrane Permeable-Phenotype (%): 9% and 4%
  Population Normal (%): 82% and 80%
  Population Pyknosed Nuclei (%): 71% and 26%
  Total Cell Count: 259 and 598
[4]
  Population Fragmented Nuclei (%): 7% and 3%
  Population Hoechst High Intensity Objects (%): 9% and 6%
  Population Membrane Permeable-Phenotype (%): 10% and 3%
  Population Mitotic Cells (%): 51%
  Population Normal (%): 90% and 93%
  Population Tubulin-Different-Phenotype (%): 94% and 44%
[5]
  Population Apoptotic (%): 25%
  Population Fragmented Nuclei (%): 18%
  Population Healthy Nuclei (%): 56%
  Population Hoechst High Intensity Objects (%): 20%
  Population Membrane Permeable-Phenotype (%): 8%
  Population Mitochondria Different-Phenotype (%): 32%
  Population Mitotic Cells (%): 74%
  Population Normal (%): 79%
  Population Pyknosed Nuclei (%): 25%
  Population Tubulin-Different-Phenotype (%): 79%
  Total Cell Count: 652
[6]
  Population Apoptotic (%): 17%
  Population Fragmented Nuclei (%): 3%
  Population Healthy Nuclei (%): 82%
  Population Hoechst High Intensity Objects (%): 9%
  Population Membrane Permeable-Phenotype (%): 10%
  Population Mitochondria Different-Phenotype (%): 44%
  Population Mitotic Cells (%): 82%
  Population Normal (%): 90%
  Population Pyknosed Nuclei (%): 13%
  Population Tubulin-Different-Phenotype (%): 95%
  Total Cell Count: 865
[7]
  Population Apoptotic (%): 70% and 26%
  Population Fragmented Nuclei (%): 17% and 14%
  Population Hoechst High Intensity Objects (%): 14% and 19%
  Population Membrane Permeable-Phenotype (%): 2% and 5%
  Population Mitotic Cells (%): 29% and 73%
  Population Normal (%): 85% and 80%
  Population Tubulin-Different-Phenotype (%): 94% and 44%
  Total Cell Count: 284 and 562
[8]
  Population Fragmented Nuclei (%): 6% and 8%
  Population Hoechst High Intensity Objects (%): 10% and 8%
  Population Membrane Permeable-Phenotype (%): 10% and 4%
  Population Mitotic Cells (%): 30% and 81%
  Population Normal (%): 89% and 91%
  Population Tubulin-Different-Phenotype (%): 95% and 56%
[9]
  Population Apoptotic (%): 65%
  Population Fragmented Nuclei (%): 17%
  Population Healthy Nuclei (%): 7%
  Population Hoechst High Intensity Objects (%): 15%
  Population Membrane Permeable-Phenotype (%): 15%
  Population Mitochondria Different-Phenotype (%): 94%
  Population Mitotic Cells (%): 34%
  Population Normal (%): 84%
  Population Pyknosed Nuclei (%): 74%
  Population Tubulin-Different-Phenotype (%): 94%
  Total Cell Count: 290
[10]
  Population Apoptotic (%): 78%
  Population Fragmented Nuclei (%): 4%
  Population Healthy Nuclei (%): 57%
  Population Hoechst High Intensity Objects (%): 7%
  Population Membrane Permeable-Phenotype (%): 3%
  Population Mitochondria Different-Phenotype (%): 85%
  Population Mitotic Cells (%): 21%
  Population Normal (%): 92%
  Population Pyknosed Nuclei (%): 37%
  Population Tubulin-Different-Phenotype (%): 96%
  Total Cell Count: 199

## C=CC(=O)Nc1cc2c(Nc3ccc(F)c(Cl)c3)ncnc2cc1OCCCN1CCOCC1.Cl.Cl [CANERTINIB DIHYDROCHLORIDE]
[1]
  Population Apoptotic (%): 70%
  Population Fragmented Nuclei (%): 22%
  Population Healthy Nuclei (%): 35%
  Population Hoechst High Intensity Objects (%): 22%
  Population Membrane Permeable-Phenotype (%): 24%
  Population Mitochondria Different-Phenotype (%): 76%
  Population Mitotic Cells (%): 29%
  Population Normal (%): 77%
  Population Pyknosed Nuclei (%): 41%
  Population Tubulin-Different-Phenotype (%): 82%
  Total Cell Count: 582
[2]
  Population Apoptotic (%): 47%
  Population Fragmented Nuclei (%): 4%
  Population Healthy Nuclei (%): 80%
  Population Hoechst High Intensity Objects (%): 7%
  Population Membrane Permeable-Phenotype (%): 17%
  Population Mitochondria Different-Phenotype (%): 92%
  Population Mitotic Cells (%): 52%
  Population Normal (%): 92%
  Population Pyknosed Nuclei (%): 14%
  Population Tubulin-Different-Phenotype (%): 97%
  Total Cell Count: 863
[3]
  Population Apoptotic (%): 28%
  Population Fragmented Nuclei (%): 14%
  Population Healthy Nuclei (%): 60%
  Population Hoechst High Intensity Objects (%): 13%
  Population Membrane Permeable-Phenotype (%): 3%
  Population Mitochondria Different-Phenotype (%): 12%
  Population Mitotic Cells (%): 71%
  Population Normal (%): 86%
  Population Pyknosed Nuclei (%): 24%
  Population Tubulin-Different-Phenotype (%): 12%
  Total Cell Count: 583
[4]
  Population Apoptotic (%): 8%
  Population Fragmented Nuclei (%): 6%
  Population Healthy Nuclei (%): 88%
  Population Hoechst High Intensity Objects (%): 3%
  Population Membrane Permeable-Phenotype (%): 2%
  Population Mitochondria Different-Phenotype (%): 16%
  Population Mitotic Cells (%): 91%
  Population Normal (%): 96%
  Population Pyknosed Nuclei (%): 5%
  Population Tubulin-Different-Phenotype (%): 16%
  Total Cell Count: 1567
[5]
  Population Apoptotic (%): 79%
  Population Fragmented Nuclei (%): 21%
  Population Healthy Nuclei (%): 37%
  Population Hoechst High Intensity Objects (%): 24%
  Population Membrane Permeable-Phenotype (%): 8%
  Population Mitochondria Different-Phenotype (%): 69%
  Population Mitotic Cells (%): 20%
  Population Normal (%): 75%
  Population Pyknosed Nuclei (%): 40%
  Population Tubulin-Different-Phenotype (%): 56%
  Total Cell Count: 612
[6]
  Population Apoptotic (%): 29%
  Population Fragmented Nuclei (%): 5%
  Population Healthy Nuclei (%): 80%
  Population Hoechst High Intensity Objects (%): 10%
  Population Membrane Permeable-Phenotype (%): 4%
  Population Mitochondria Different-Phenotype (%): 67%
  Population Mitotic Cells (%): 70%
  Population Normal (%): 89%
  Population Pyknosed Nuclei (%): 13%
  Population Tubulin-Different-Phenotype (%): 54%
  Total Cell Count: 910
[7]
  Population Apoptotic (%): 21%
  Population Fragmented Nuclei (%): 14%
  Population Healthy Nuclei (%): 75%
  Population Hoechst High Intensity Objects (%): 9%
  Population Membrane Permeable-Phenotype (%): 6%
  Population Mitochondria Different-Phenotype (%): 7%
  Population Mitotic Cells (%): 78%
  Population Normal (%): 90%
  Population Pyknosed Nuclei (%): 9%
  Population Tubulin-Different-Phenotype (%): 12%
  Total Cell Count: 665
[8]
  Population Apoptotic (%): 10%
  Population Fragmented Nuclei (%): 24%
  Population Healthy Nuclei (%): 73%
  Population Hoechst High Intensity Objects (%): 2%
  Population Membrane Permeable-Phenotype (%): 3%
  Population Mitochondria Different-Phenotype (%): 3%
  Population Mitotic Cells (%): 89%
  Population Normal (%): 97%
  Population Pyknosed Nuclei (%): 2%
  Population Tubulin-Different-Phenotype (%): 8%
  Total Cell Count: 2738
